The target in one assay is endogenous PTGR2 (Homo sapiens, UniProt Q8N8N7). The format is binding. In outline:
(§1)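 SILAC-labeled HEK293T cells were used: heavy cells received FFF probe plus competitor and light cells received probe plus DMSO, in serum-free medium for 30 min at 37°C, followed by 365 nm UV for 10 min. Lysates (1.5 mg/mL) were mixed 1:1, clicked to biotin-azide, streptavidin-enriched, trypsin-digested and analysed by LC-MS. Ratios were averaged from ≥2 biological replicates.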

Another assay has as its target T1, ZADH2 (Homo sapiens, UniProt Q8N4Q0).
T1 sequence (Q8N4Q0 1-377): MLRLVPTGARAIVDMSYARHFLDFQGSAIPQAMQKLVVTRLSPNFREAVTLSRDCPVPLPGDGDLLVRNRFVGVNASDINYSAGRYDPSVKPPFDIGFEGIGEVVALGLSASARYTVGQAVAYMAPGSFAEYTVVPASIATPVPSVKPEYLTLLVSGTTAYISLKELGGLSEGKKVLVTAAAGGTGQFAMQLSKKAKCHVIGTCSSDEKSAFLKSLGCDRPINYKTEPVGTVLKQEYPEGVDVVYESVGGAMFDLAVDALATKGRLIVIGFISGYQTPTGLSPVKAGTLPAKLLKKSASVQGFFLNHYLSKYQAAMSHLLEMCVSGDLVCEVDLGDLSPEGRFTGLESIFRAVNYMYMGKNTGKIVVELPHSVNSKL
Kind of assay: MS-based competitive profiling with FFF 8: cross-reactivity with ZADH2. The format is binding. The following applies: competition of FFF 8 labeling. Put shortly: as §1

Assay [1] addresses T2, PTGR2 (Homo sapiens, UniProt Q8N8N7). In words: cell-based.
The next assay deals with T3, PPARγ (Homo sapiens, UniProt P37231).
T3 sequence (P37231 238-503 limits assumed): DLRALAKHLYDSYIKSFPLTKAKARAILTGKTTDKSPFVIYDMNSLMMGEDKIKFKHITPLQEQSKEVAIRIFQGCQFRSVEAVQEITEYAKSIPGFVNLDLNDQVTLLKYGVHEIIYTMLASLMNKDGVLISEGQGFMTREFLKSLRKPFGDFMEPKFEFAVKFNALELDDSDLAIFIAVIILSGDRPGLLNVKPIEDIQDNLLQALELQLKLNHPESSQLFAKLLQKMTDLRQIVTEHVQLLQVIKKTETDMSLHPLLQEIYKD
Kind of assay: PPARγ luciferase reporter assay, direct modulation of PPARγ. The format is cell-based. On the technique in general: A reporter such as luciferase makes a cellular process visible.

Assay [2] has as its target T2, PTGR2. In kind it is cell-based. The following applies: cells recombinantly expressing PTGR2. Put shortly:
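HEK293T cells were co-transfected (PEI) with a UAS-luciferase reporter, GAL4-DBD or GAL4-DBD::PPARγ-LBD, and full-length PTGR2 as indicated. After 24 hr they were treated with DMSO, 15-keto-PGE2 (20 μM), test compounds, or rosiglitazone (2 μM) control. After 16 hr cells were lysed and luciferase activity was measured.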

The target in assay [3] is T2, PTGR2. In words: In vitro LCMS-based activity assay for PTGR2. The format is biochemical.
The target of assay [4] is T2, PTGR2. In kind it is binding. In outline:
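HEK293T cells were transiently transfected with C-terminally FLAG-tagged human PTGR2 (pRK5, PEI). Cells at ~90% confluence were washed and treated in serum-free medium with probe plus competitor or DMSO for 30 min at 37°C, then irradiated at 365 nm for 10 min. Lysates (1 mg/mL) were clicked to TAMRA azide (25 μM) and fluorescence was read on gel. Curves: mean ± SD (n = 3 or 4), four-parameter fit.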

Assay [5] addresses T4, human PGRMC2 (Homo sapiens, UniProt O15173).
T4 sequence (O15173 1-223): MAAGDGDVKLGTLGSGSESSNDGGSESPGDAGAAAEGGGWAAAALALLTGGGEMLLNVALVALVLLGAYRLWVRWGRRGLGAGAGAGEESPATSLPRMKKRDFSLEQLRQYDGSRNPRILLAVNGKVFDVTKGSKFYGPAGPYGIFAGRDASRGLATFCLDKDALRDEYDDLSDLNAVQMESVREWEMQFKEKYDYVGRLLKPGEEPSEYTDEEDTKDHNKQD
The format is binding. The settings on record: HEK293T cells. In outline: (§2)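 HEK293T cells were transfected with human PGRMC2 and lysed 48 hr later. Lysates (1 mg/mL) were incubated with probe and competitor or DMSO for 30 min at room temperature, UV-irradiated, clicked to TAMRA azide, and analysed by in-gel fluorescence. Blockade curves: mean ± SD (n = 3 or 4), four-parameter non-linear fit.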

In another assay the target is T5, PGRMC2 (Mus musculus, UniProt Q80UU9).
T5 sequence (Q80UU9 1-217): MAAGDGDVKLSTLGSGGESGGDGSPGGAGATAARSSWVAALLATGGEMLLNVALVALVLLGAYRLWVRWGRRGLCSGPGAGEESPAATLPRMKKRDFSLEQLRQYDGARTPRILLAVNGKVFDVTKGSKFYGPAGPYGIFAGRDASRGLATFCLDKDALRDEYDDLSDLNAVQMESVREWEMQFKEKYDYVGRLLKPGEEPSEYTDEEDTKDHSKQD
In words: Quantitative proteomic. In kind it is binding.

Another assay relates to non-adipocyte cell lines. In words: Lipid accumulation in non-adipocyte cell lines. In kind it is cell-based.
Another assay addresses PGRMC1 (Mus musculus, UniProt O55022). Kind of assay: Quantitative proteomic. The following applies: 10 μM. In kind it is binding.
In assay [6] the test system is 3T3-L1 mouse preadipocytes. In words: Adipocyte phenotypic screen: lipid accumulation by Nile Red. The format is cell-based. The settings on record: for adipogenic activity in adipogenesis-related assays, in words: compounds 10 μM, 3T3-L1; for effect of co-treatment on the pro-adipogenic effects of 25: 10 μM with 25 (10 μM), Nile Red staining or adipogenic gene expression. In outline:
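3T3-L1 preadipocytes were induced two days post-confluence with dexamethasone (1 μM), IBMX (0.5 mM) and insulin (1 μg/ml), plus DMSO (0.1%), test compound (10 μM), test compound with probe, or rosiglitazone (2 μM). They were stained with Nile Red and Hoechst at day 7 of differentiation, imaged, and harvested for RNA. Mean ± SD, n = 3.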

In another assay the target is cathepsin B (CTSB) (Homo sapiens, UniProt P07858). In words: Competition of FFF 9 labeling of the active-site proximal peptide of CTSB. The format is binding. In outline: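 Cells were treated with probe (200–250 μM) with or without competitor in serum-free DMEM, UV-crosslinked, and lysed. Probe-labeled proteins were clicked to light or heavy biotin-TEV-azide (100 μM final) with CuSO4, TBTA and TCEP. Samples were combined, streptavidin-enriched, trypsin-digested on bead and released by TEV cleavage (50 mM Tris pH 8, 0.5 mM EDTA, 1 mM DTT). Probe-modified peptides were quantified by LC-MS.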

Assay [7] deals with T4, human PGRMC2. Kind of assay: In vitro gel-based competition of FFF probe 25 labeling of PGRMC2. The format is binding. Put shortly: as §2

Molecules are shown by their SMILES.

T2 sequence (Q8N8N7 whole entry): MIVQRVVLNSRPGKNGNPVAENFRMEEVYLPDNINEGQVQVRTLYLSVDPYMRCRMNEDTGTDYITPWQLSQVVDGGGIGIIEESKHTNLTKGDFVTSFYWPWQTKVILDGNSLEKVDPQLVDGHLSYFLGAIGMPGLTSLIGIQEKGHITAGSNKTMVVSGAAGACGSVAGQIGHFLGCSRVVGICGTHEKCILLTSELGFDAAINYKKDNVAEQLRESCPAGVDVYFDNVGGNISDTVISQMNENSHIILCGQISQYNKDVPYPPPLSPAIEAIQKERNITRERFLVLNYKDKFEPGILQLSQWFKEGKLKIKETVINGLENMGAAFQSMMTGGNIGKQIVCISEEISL
Sequence of endogenous PTGR2 (Q8N8N7 whole entry): as above
Sequence of PGRMC1 (O55022 whole entry): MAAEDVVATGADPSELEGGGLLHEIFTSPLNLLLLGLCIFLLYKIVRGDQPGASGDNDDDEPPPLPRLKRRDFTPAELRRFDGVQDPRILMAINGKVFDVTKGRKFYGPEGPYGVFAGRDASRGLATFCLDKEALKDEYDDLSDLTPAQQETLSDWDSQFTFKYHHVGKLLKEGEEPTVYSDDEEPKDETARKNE

Take `COc1ccccc1N1CCN(C(=O)Cc2ccccc2)CC1` [Compound 22, 1-(4-(2-Methoxyphenyl)piperazin-1-yl)-2-phenylethan-1-one]: the “inhibition of FFF 8 labeling of endogenous PTGR2” value against endogenous PTGR2 (5 μM, HEK293T cells) is listed as “complete inhibition”. Further, the “proteome-wide selectivity in blocking FFF 8 labeling, in words” value at endogenous PTGR2 (HEK293T cells) is on record as “excellent selectivity”. For the same molecule, at endogenous PTGR2 (read-out: inhibition of FFF 8 labeling of endogenous PTGR2), the inhibition at 0.5 µM was ~80%. Besides, the “cross-reactivity with ZADH2, sequence-related homolog of PTGR2” value on ZADH2 is “did not cross-react”. In addition, on PTGR2 [1], the IC50 is ~700 nM. The “direct modulation of PPARγ” value on PPARγ is on record as “neither 22 nor 23 directly modulated PPARγ”. In addition, the “rescue of 15-keto-PGE2-dependent PPARγ transcriptional activity” value on PTGR2 [2] was “concentration-dependent rescue”. For the same molecule, at PTGR2 [3], the “increase in potency relative to 20, 15-keto-PGE2 reductase activity” value was > 20 fold. The “increase in potency relative to 20, competition of 8-labeling” value on PTGR2 [4] is reported as > 20 fold.

As to `COc1ccccc1C1CCN(S(=O)(=O)Cc2ccccc2)CC1` [Compound 23, 1-(Benzylsulfonyl)-4-(2-methoxyphenyl)piperidine], the “direct modulation of PPARγ” value on PPARγ was “neither 22 nor 23 directly modulated PPARγ”.

Regarding `C#CCCC1(CCC(=O)N[C@@H](CC(C)C)C(=O)Nc2ccc3ccccc3c2)N=N1` [Compound 25, (S)-2-(3-(3-(but-3-yn-1-yl)-3H-diazirin-3-yl)propanamido)-4-methyl-N-(naphthalen-2-yl)pentanamide], the “labeling of recombinant human PGRMC2 by FFF probe” value at human PGRMC2 [5] is on record as “strongly labeled”. Also, the “preferential enrichment of PGRMC2 by 25 over 26 (SILAC ratio)” value on PGRMC2 (10 μM each, 30 min) is reported as > 3 fold. Also, in the assay with non-adipocyte cell lines, the “lipid accumulation in non-adipocyte cell lines” value was “did not induce lipid accumulation”. In addition, the “enrichment of PGRMC1 by 25 over 26” value at PGRMC1 is listed as “not preferentially enriched”. Also, the “lipid accumulation, in words” value in assay [6] (Nile Red) was “one of the highest levels of lipid accumulation”.

With `C#CCCC1(CCC(=O)N[C@@H](C)C(=O)Nc2cc(OC)c3ccccc3c2)N=N1` [Compound 26, (S)-3-(3-(but-3-yn-1-yl)-3H-diazirin-3-yl)-N-(1-((4-methoxynaphthalen-2-yl)amino)-1-oxopropan-2-yl)propanamide], the “adipogenic activity in adipogenesis-related assays, in words” value (“adipogenic activity” for short) in assay [6] is recorded as “much less adipogenic activity”.

Regarding `CCCC(=O)N[C@@H](CC(C)C)C(=O)Nc1ccc2ccccc2c1` [Compound 27, (S)-2-butyramido-4-methyl-N-(naphthalen-2-yl)pentanamide], the “blockade of 25 labeling of recombinant human PGRMC2 by competitor” value on human PGRMC2 [5] was “blocked in a concentration-dependent manner”. Also, the “competition of 25 (10 μM) enrichment of PGRMC2 (SILAC ratio)” value on PGRMC2 (10× competitor) is recorded as > 3 fold. The “adipogenic activity” value in assay [6] is recorded as “active”.

For `CCCC(=O)N[C@@H](C)C(=O)Nc1cc(OC)c2ccccc2c1` [Compound 28, (S)-N-(1-((4-methoxynaphthalen-2-yl)amino)-1-oxopropan-2-yl)butyramide], the “adipogenic activity” value in assay [6] is “largely inactive”.

Turning to `CCCC(=O)N[C@@H](CC(C)C)C(=O)N[C@H]1CCCc2ccccc21` [Compound 29, (S)-2-butyramido-4-methyl-N-((S)-1,2,3,4-tetrahydronaphthalen-1-yl)pentanamide], in [6], the “adipogenic activity” value is “inactive controls”.

On to `CCCC(=O)N[C@@H](CC(C)C)C(=O)NCCc1ccc2c(c1)OCO2` [Compound 30, (S)-N-(2-(benzo[d][1,3]dioxol-5-yl)ethyl)-2-butyramido-4-methylpentanamide], for which the “adipogenic activity” value in [6] was “inactive controls”.

Consider `CC(C)(C)OC(=O)CN(Cc1ccc(Cl)cc1)Cc1ccc([N+](=O)[O-])s1` [GSK4112, reference compound], for which the “effect of co-treatment on the pro-adipogenic effects of 25” value in assay [6] was “had no effect”.

As to `CCOC(=O)C1Cc2ccccc2CN1C(=O)c1ccc(SC)s1` (centres unmarked) [SR8278, reference compound], the “effect of co-treatment on the pro-adipogenic effects of 25” value in assay [6] was “blocked”.

Regarding `CC(NC(=O)[C@H](Cc1ccccc1)NC(=O)OCc1ccccc1)C(=O)CF` (some centres unmarked) [Z-FA-FMK], on cathepsin B (CTSB), the “blockade of probe 9 interaction with CTSB peptide (aa 315–332)” value was “blocked”.

For `C=CC1=C(C)c2cc3[nH]c(cc4nc(cc5[nH]c(cc1n2)c(C)c5CCC(=O)O)C(CCC(=O)O)=C4C)c(C)c3C=C` [protoporphyrn IX], at human PGRMC2 [7], the IC50 was determined as 130 nM.

As a reminder, the inhibition is the percentage by which the read-out fell short of the control. For orientation: IC50 means the concentration that inhibits the measured activity by half.

The values are drawn from PMC5632530 (Cell, 2017).
